Test results taken from article PMC4427609 (Drug Design, Development and Therapy, 2015).
Like-named read-outs stand apart in the source and are kept apart here. Blank lines part the entries; values can stand above or below the molecule they belong to.

Experiments:
Type in all cases: in vivo, rat
Sprague-Dawley rats [1] = conditions: third day post STZ, mean ± SEM, n=10; for ALP (alkaline phosphatase) / ALT (alanine aminotransferase) / AST (aspartate aminotransferase) / Albumin / Creatinine / GGT (gamma-glutamyl transferase) / Urea: serum
Summary of the method: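 Male SD rats got blank injections (no STZ), one STZ dose, or two STZ doses over 2 days. STZ was freshly dissolved in 0.1 M citrate buffer pH 4.5 and given at 80 mg/kg ip. On day 3 rats were fasted for 18 h with water ad libitum. They were then staged by glucose: Stage 0 <200, Stage 1 200–450, Stage 2 451–750 mg/dL.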

Sprague-Dawley rats [2] = assay: Histopathology of liver, kidney and pancreas of STZ-induced diabetic rats; conditions: hematoxylin and eosin, light microscope
Summary of the method: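 Diabetes was induced in male SD rats with freshly dissolved STZ (0.1 M citrate, pH 4.5), 80 mg/kg ip, two doses over 2 days; diabetic meant fasting glucose >200 mg/dL. Liver, kidney and pancreas from diabetic and nondiabetic rats were taken immediately after sacrifice and fixed in 10% phosphate-buffered formalin. Tissue was paraffin-embedded, cut at 5 μm, H&E-stained and examined by light microscopy.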

[3] = Serum insulin pharmacokinetics in STZ diabetic and nondiabetic rats; conditions: insulin 4 IU/kg subcutaneously; result in words
[4] = system: STZ diabetic and nondiabetic rats; assay: Effect of insulin dose on STZ diabetic and nondiabetic rats; conditions: insulin 6 IU/kg subcutaneously, 2 hours, mean ± SEM, n=10
[5] = Stage 1 diabetic rats (200–450 mg/dL)
[6] = Stage 2 diabetic rats (451–750 mg/dL)

- ALP (alkaline phosphatase) (Sprague-Dawley rats [1]; [5]): 247±47.5 IU/L
- Albumin (Sprague-Dawley rats [1]; [5]): 4.5 ± 0.3 g/dL
- Creatinine (Sprague-Dawley rats [1]; [5]): 1.1 ± 0.3 mg/dL
- GGT (gamma-glutamyl transferase) (Sprague-Dawley rats [1]; [5]): 3.4±0.8 IU/L
- Urea (Sprague-Dawley rats [1]; [5]): 70.7 ± 10.2 mg/dL
- ALP (alkaline phosphatase) (Sprague-Dawley rats [1]; [6]): 322.7±25.5 IU/L
- Albumin (Sprague-Dawley rats [1]; [6]): 4.9 ± 0.2 g/dL
- Creatinine (Sprague-Dawley rats [1]; [6]): 1.6 ± 0.2 mg/dL
- GGT (gamma-glutamyl transferase) (Sprague-Dawley rats [1]; [6]): 9.5±4.1 IU/L
- Urea (Sprague-Dawley rats [1]; [6]): 148.8 ± 9.3 mg/dL
Molecule: CN(N=O)C(=O)N[C@H]1C(O)O[C@H](CO)[C@@H](O)[C@@H]1O (mixture of isomers) [STZ, streptozotocin]
- Glucose (heart) (Sprague-Dawley rats [1]; [5]): 439 ± 20.9 mg/dL
- Glucose (heart) (Sprague-Dawley rats [1]; [6]): 668 ± 34.5 mg/dL
- ALT (alanine aminotransferase) (Sprague-Dawley rats [1]; [5]): 88±18.8 IU/L
- AST (aspartate aminotransferase) (Sprague-Dawley rats [1]; [5]): 131.4±23.1 IU/L
- ALT (alanine aminotransferase) (Sprague-Dawley rats [1]; [6]): 80.1±8.1 IU/L
- AST (aspartate aminotransferase) (Sprague-Dawley rats [1]; [6]): 151.8±22.9 IU/L
- Histology of kidney sections (Sprague-Dawley rats [2]): tubular atrophy and increased vacuolization of renal tubular epithelial cells
- Histology of liver sections (Sprague-Dawley rats [2]): clear diffused hepatic steatosis

Molecule: insulin: Recombinant human (rh) insulin powder from Biocon, dissolved in Tris buffer (pH 7), injected subcutaneously
- AUC of diabetic rats compared to nondiabetic rats [3]: doubled
- minimum percentage of glucose level ([4]; STZ diabetic rats): 13.4%±1%
- minimum percentage of glucose level ([4]; nondiabetic rats): 40.7%±4%
